These results are taken from article PMC10981011 (Synthetic and Systems Biotechnology, 2024).

Data set [1] has as its system Apg (acarbose-preferred glucosidase). Nature of the data set: In vitro reaction of Apg. As to conditions: 10 μM Apg, 1 mM substrate, 37 °C, 2 h. The data set is classed as in vitro ADME, Klebsiella grimontii TD1.
The test system of data set [2] is Mak1 (microbiome-derived acarbose kinase 1). Nature of the data set: In vitro reaction of Mak1. The class given is in vitro ADME, human microbiome. As to conditions: 10 μM Mak1, 0.5 mM substrate, 2 mM ATP, 30 °C, 2 h. In short, it runs like this: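 Mak1 expressed in E. coli Origami B (DE3) (1 mM IPTG, 16 °C, 18 h) and purified on Ni-NTA. Reactions used 100 mM Tris-HCl pH 7.0, 10 mM MgCl₂, 2 mM ATP, 10 μM Mak1 and 0.5 mM test compound. They ran at 30 °C for 2 h and were stopped with 2 volumes methanol. Control used heat-inactivated Mak1 (95 °C, 30 min). Phosphorylated product detected by LC-MS on an SB-Aq column.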

On to `C[C@H]1O[C@H](O[C@H]2[C@H](O)[C@@H](O)[C@@H](O[C@H]3[C@H](O)[C@@H](O)C(O)O[C@@H]3CO)O[C@@H]2CO)[C@H](O)[C@@H](O)[C@@H]1N[C@H]1C=C(CO)[C@@H](O)[C@H](O)[C@H]1O` (some centres unmarked) [Acarbose], for which the “Hydrolysis by Apg” value in data set [1] is “completely converted”. Further, the “Phosphorylation by Mak1 (detection of phosphorylated product)” value in data set [2] is on record as “catalyzed the conversion of acarbose to O-7-phosphoryl-acarbose”.
